In ChEMBL document CHEMBL5678806, “NMS-P937, an orally available, specific small-molecule polo-like kinase 1 inhibitor with antitumor activity in solid and hematologic malignancies” (Mol Cancer Ther, 2012):
pIC50: −log10 of the molar value. Active and inactive are the calls of the source. The calls are words filed in the database; no cut-off is given here.

Legend:
[1] = target: Cyclin-dependent kinase 1/cyclin B1 (Homo sapiens, UniProt P06493); test: Inhibition of CDK1/CycB (unknown origin) in presence of [gamma-33P]ATP; format: protein-complex assay
[2] = Inhibition of AUR2 (unknown origin) in presence of [gamma-33P]ATP; set-up: species or system Homo sapiens
[3] = target: Fibroblast growth factor receptor 1 (Homo sapiens, UniProt P11362); test: Inhibition of FGFR1 (unknown origin) in presence of [gamma-33P]ATP
Fibroblast growth factor receptor 1, sequence (P11362 whole entry): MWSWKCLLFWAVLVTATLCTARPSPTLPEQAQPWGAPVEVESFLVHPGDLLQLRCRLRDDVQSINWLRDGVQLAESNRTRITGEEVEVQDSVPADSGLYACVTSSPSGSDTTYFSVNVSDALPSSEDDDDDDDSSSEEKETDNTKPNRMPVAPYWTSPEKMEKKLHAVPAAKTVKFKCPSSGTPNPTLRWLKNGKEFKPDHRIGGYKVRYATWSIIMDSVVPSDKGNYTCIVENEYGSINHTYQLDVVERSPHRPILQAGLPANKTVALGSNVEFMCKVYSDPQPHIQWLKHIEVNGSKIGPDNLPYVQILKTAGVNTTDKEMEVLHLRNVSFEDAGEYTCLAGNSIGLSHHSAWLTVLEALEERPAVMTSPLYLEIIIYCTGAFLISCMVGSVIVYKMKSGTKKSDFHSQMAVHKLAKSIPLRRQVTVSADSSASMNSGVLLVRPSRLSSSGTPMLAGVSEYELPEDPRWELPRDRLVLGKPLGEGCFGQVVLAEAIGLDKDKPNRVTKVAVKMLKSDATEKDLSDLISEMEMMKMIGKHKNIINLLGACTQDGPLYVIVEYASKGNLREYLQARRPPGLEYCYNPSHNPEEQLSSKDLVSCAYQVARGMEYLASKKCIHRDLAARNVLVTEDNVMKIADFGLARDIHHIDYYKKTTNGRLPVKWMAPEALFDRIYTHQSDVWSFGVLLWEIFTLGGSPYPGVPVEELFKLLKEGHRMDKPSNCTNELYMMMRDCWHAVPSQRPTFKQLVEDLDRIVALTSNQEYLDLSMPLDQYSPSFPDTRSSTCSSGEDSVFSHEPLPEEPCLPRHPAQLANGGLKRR

[4] = target: Serine/threonine-protein kinase haspin (Homo sapiens, UniProt Q8TF76); test: Inhibition of Haspin (unknown origin) in presence of [gamma-33P]ATP
[5] = target: Inhibitor of nuclear factor kappa-B kinase subunit beta (Homo sapiens, UniProt O14920); test: Inhibition of IKK2 (unknown origin) in presence of [gamma-33P]ATP
Inhibitor of nuclear factor kappa-B kinase subunit beta, sequence (O14920 whole entry): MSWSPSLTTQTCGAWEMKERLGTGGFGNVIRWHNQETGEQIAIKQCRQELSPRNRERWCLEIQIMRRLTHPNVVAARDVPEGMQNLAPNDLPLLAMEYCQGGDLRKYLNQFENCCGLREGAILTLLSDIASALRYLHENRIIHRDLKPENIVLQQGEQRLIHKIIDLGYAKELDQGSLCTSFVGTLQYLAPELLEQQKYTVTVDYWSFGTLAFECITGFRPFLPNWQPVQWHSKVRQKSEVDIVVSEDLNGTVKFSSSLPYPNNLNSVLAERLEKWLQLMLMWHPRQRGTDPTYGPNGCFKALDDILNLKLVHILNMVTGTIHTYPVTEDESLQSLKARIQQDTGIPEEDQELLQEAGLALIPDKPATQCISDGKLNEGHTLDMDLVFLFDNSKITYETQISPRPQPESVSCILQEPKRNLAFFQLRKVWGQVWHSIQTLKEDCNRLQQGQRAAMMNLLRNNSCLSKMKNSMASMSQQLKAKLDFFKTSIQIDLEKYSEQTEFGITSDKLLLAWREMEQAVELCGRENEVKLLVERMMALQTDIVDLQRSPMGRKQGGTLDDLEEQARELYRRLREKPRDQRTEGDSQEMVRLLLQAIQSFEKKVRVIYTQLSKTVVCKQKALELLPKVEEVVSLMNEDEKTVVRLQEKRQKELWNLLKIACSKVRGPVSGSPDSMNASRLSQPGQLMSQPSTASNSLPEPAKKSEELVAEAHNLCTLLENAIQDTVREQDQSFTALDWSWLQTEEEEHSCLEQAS

[6] = target: Serine/threonine-protein kinase 26 (Homo sapiens, UniProt Q9P289); test: Inhibition of MST4 (unknown origin) in presence of [gamma-33P]ATP
Serine/threonine-protein kinase 26, sequence (Q9P289 whole entry): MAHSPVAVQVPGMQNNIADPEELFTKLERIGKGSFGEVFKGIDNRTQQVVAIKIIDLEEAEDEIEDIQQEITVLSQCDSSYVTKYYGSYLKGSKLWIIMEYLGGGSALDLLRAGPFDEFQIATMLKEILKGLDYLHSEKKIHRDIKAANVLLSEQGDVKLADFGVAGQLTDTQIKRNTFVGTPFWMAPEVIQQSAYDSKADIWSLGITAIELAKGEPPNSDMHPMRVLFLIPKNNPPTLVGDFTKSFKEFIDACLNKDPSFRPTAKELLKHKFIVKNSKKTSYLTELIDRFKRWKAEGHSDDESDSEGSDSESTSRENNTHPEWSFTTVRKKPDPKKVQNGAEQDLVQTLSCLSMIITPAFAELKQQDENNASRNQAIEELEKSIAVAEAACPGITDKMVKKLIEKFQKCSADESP

[7] = target: Inhibitor of nuclear factor kappa-B kinase subunit beta (Homo sapiens) (UniProt O14920); test: Inhibition of N-terminal His6 tagged recombinant full-length human IKKbeta expressed in baculovirus infected Sf21 cells assessed as residual activity at 0.1 uM relative to control
Inhibitor of nuclear factor kappa-B kinase subunit beta (Homo sapiens), sequence (O14920 whole entry): as the sequence (O14920 whole entry) above

[8] = target: SRSF protein kinase 3 (Homo sapiens) (UniProt Q9UPE1); test: Inhibition of N-terminal 6His-tagged recombinant human full-length MSSK1 expressed in baculovirus infected Sf21 cells assessed as residual activity at 0.1 uM relative to control
SRSF protein kinase 3 (Homo sapiens), sequence (Q9UPE1 whole entry, the tested form may be a part): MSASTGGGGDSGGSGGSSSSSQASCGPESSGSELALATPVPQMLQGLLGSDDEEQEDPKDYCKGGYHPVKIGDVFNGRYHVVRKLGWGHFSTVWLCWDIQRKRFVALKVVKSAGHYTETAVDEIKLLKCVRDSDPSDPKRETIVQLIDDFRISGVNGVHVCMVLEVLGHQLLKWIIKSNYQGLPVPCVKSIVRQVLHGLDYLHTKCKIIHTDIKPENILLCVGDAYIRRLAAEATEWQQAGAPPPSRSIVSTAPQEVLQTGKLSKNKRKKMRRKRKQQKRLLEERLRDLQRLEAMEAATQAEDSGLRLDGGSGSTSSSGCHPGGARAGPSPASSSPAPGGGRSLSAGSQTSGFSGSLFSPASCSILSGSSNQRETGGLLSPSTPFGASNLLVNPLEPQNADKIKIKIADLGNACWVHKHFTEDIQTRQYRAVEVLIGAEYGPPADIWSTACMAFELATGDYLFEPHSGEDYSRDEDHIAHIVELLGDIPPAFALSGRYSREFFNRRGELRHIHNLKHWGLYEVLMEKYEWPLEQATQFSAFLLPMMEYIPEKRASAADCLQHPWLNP

[9] = target: Rho-associated protein kinase 2 (Homo sapiens) (UniProt O75116); test: Inhibition of N-terminal His6-tagged recombinant human ROCK-II (11 to 552 residues) expressed in baculovirus infected Sf21 cells assessed as residual activity at 0.1 uM relative to control
Rho-associated protein kinase 2 (Homo sapiens), sequence (O75116 whole entry, looked up, the tested form may be a part): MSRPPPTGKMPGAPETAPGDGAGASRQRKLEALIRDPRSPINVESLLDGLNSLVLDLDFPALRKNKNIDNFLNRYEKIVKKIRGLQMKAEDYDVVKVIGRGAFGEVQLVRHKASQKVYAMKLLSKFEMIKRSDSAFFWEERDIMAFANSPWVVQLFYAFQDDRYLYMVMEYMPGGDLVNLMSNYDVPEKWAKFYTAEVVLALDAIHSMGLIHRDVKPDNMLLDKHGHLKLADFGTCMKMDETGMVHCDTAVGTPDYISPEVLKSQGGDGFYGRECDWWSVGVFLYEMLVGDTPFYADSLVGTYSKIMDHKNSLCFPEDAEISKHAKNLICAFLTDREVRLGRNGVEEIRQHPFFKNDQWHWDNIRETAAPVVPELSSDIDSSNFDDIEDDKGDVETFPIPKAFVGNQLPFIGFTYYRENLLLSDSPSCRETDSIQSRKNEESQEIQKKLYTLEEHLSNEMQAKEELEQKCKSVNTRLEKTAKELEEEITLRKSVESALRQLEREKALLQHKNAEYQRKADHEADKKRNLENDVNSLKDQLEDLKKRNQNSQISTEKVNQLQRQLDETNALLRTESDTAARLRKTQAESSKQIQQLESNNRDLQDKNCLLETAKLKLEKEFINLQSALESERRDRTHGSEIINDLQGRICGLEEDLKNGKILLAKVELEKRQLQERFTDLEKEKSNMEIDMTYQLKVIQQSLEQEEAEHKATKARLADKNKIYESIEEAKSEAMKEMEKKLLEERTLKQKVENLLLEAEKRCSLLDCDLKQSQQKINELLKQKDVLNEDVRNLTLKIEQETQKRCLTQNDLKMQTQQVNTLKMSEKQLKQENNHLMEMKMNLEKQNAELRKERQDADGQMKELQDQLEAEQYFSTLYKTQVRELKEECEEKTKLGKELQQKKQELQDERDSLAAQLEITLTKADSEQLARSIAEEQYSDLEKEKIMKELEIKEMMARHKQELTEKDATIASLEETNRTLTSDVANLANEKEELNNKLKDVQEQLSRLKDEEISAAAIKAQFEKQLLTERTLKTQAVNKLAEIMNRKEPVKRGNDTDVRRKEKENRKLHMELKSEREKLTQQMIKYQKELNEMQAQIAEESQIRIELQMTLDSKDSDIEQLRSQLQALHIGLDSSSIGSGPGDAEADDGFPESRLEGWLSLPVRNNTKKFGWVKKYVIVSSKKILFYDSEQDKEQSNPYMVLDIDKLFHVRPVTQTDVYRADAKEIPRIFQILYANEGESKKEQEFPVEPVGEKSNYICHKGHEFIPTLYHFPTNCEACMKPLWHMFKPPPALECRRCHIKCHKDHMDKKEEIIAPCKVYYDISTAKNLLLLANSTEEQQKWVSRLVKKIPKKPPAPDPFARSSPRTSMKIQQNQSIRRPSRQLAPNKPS

[10] = target: Tyrosine-protein kinase ZAP-70 (Homo sapiens) (UniProt P43403); test: Inhibition of C-terminal His6 tagged recombinant human full length ZAP-70 expressed in Sf21 cells assessed as residual activity at 0.1 uM relative to control
Tyrosine-protein kinase ZAP-70 (Homo sapiens), sequence (P43403 whole entry, the tested form may be a part): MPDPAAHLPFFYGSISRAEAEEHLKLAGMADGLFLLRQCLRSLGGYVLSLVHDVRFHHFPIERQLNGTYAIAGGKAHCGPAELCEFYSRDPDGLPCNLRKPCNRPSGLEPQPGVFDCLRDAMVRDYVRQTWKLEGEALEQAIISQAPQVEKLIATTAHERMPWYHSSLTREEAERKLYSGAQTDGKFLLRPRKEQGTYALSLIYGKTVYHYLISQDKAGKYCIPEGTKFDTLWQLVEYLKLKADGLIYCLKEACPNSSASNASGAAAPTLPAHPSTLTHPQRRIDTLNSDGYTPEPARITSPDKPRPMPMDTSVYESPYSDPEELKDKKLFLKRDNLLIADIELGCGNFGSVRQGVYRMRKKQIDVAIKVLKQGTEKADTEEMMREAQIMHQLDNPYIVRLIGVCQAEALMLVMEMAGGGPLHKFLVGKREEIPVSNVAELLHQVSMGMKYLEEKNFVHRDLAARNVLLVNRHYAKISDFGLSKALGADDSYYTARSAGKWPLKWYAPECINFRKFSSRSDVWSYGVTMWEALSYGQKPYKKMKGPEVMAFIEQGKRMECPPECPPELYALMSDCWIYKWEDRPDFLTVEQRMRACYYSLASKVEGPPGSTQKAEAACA

[11] = target: Tyrosine-protein kinase HCK (Homo sapiens) (UniProt P08631); test: Inhibition of N-terminal 6His-tagged recombinant human Hck (230 to 497 residues) expressed in baculovirus infected Sf21 cells assessed as residual activity at 1 uM relative to control
[12] = target: Tyrosine-protein kinase Lyn (Homo sapiens, UniProt P07948); test: Inhibition of N-terminal his6-tagged recombinant full-length human Lyn expressed in Sf21 cells assessed as residual activity at 1 uM relative to control
[13] = target: Mitogen-activated protein kinase 12 (Homo sapiens) (UniProt P53778); test: Inhibition of recombinant GST fusion protein corresponding to full-length human SAPK3 expressed in E. coli assessed as residual activity at 1 uM relative to control
[14] = target: Death-associated protein kinase 3 (Homo sapiens) (UniProt O43293); test: Inhibition of N-terminal GST tagged recombinant human ZIPK (1 to 290 residues) expressed in E. coli assessed as residual activity at 1 uM relative to control
Death-associated protein kinase 3 (Homo sapiens), sequence (O43293 whole entry, looked up, the tested form may be a part): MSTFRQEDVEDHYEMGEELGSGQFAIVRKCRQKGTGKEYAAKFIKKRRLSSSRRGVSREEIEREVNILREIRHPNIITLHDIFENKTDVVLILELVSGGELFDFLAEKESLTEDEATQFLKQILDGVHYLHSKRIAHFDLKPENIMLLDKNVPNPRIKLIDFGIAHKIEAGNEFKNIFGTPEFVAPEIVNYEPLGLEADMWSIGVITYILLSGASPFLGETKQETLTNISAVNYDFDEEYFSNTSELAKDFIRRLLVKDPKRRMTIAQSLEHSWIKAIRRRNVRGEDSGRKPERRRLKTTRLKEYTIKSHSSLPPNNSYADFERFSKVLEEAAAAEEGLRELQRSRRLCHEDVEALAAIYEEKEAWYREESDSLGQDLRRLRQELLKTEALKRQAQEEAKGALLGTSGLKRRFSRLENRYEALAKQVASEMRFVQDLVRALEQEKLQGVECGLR

HDQ-P1 = test: Antiproliferative activity against human HDQ-P1 cells assessed as inhibition of cell growth incubated for 72 hrs by cell-titer glo assay; format: functional, cell-based; details: HDQ-P1, 72 h
In short: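 Cells seeded at 10,000–30,000/cm² (adherent) in medium with 10% fetal calf serum; after 24 h treated in duplicate with serial dilutions for 72 h. Viable cell number read by CellTiter-Glo luminescence. IC50 from sigmoidal curve fit; at least two independent experiments.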

MDA-MB-468 = test: Antiproliferative activity against human MDA-MB-468 cells assessed as inhibition of cell growth incubated for 72 hrs by cell-titer glo assay; format: functional, cell-based; details: MDA-MB-468, 72 h
In short: (§1)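 Cells seeded at 10,000–30,000/cm² (adherent) or 100,000/mL (nonadherent) in medium with 10% fetal calf serum; after 24 h, treated in duplicate with serial dilutions for 72 h. Viable cell number read by CellTiter-Glo luminescence; IC50 from sigmoidal fit; at least two independent experiments.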

MDA-MB-453 = test: Antiproliferative activity against human MDA-MB-453 cells assessed as inhibition of cell growth incubated for 72 hrs by cell-titer glo assay; format: functional, cell-based; details: MDA-MB-453, 72 h; in short: as §1
HCC70 = test: Antiproliferative activity against human HCC70 cells assessed as inhibition of cell growth incubated for 72 hrs by cell-titer glo assay; format: functional, cell-based; details: HCC70, 72 h; in short: as §1
SW-403 = test: Antiproliferative activity against human SW403 cells assessed as inhibition of cell growth incubated for 72 hrs by cell-titer glo assay; format: functional, cell-based; details: SW-403, 72 h
SK-LU-1 = test: Antiproliferative activity against human SK-LU-1 cells assessed as inhibition of cell growth incubated for 72 hrs by cell-titer glo assay; format: functional, cell-based; details: SK-LU-1, 72 h
[15] = Antiproliferative activity against human HCC15 cells assessed as inhibition of cell growth incubated for 72 hrs by cell-titer glo assay; format: functional, cell-based; details: HCC15, 72 h; in short: as §1
SK-MES-1 = test: Antiproliferative activity against human SK-MES-1 cells assessed as inhibition of cell growth incubated for 72 hrs by cell-titer glo assay; format: functional, cell-based; details: SK-MES-1, 72 h
NCI-H889 = test: Antiproliferative activity against human NCI-H889 cells assessed as inhibition of cell growth incubated for 72 hrs by cell-titer glo assay; format: functional, cell-based; details: NCI-H889, 72 h
In short: (§2)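 Cells from ATCC or ECACC, kept in supplier-recommended medium with 1% penicillin-streptomycin at 37°C, 5% CO₂. Seeded at 10,000–30,000/cm² (adherent) or 100,000/mL (nonadherent) in medium with 10% fetal calf serum. Dosed after 24 h in duplicate with serial dilutions. Viable cells read by CellTiter-Glo 72 h later. IC50 from sigmoidal fit. At least two independent experiments.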

UACC-62 = test: Antiproliferative activity against human UACC-62 cells assessed as inhibition of cell growth incubated for 72 hrs by cell-titer glo assay; format: functional, cell-based; details: UACC-62, 72 h
RO82-W-1 = test: Antiproliferative activity against human RO82-W-1 cells assessed as inhibition of cell growth incubated for 72 hrs by cell-titer glo assay; format: functional, cell-based; details: RO82-W-1, 72 h; in short: as §2
HL-60 [16] = test: Antiproliferative activity against human HL-60 cells assessed as inhibition of cell growth incubated for 72 hrs by cell-titer glo assay; format: functional, cell-based; details: HL-60, 72 h; in short: as §1
KU812 cell line = test: Antiproliferative activity against human KU812 cell line assessed as inhibition of cell growth incubated for 72 hrs by cell-titer glo assay; format: functional, cell-based; details: KU812, 72 h; in short: as §1
SU-DHL-8 = test: Antiproliferative activity against human SU-DHL-8 cells assessed as inhibition of cell growth incubated for 72 hrs by cell-titer glo assay; format: functional, cell-based; details: SU-DHL-8, 72 h
A2780 = test: Induction of mitosis in human A2780 cells xenografted in nu/nu mouse assessed as increased Histone H3 phosphorylation on Ser10 at 60 mg/kg, po administered for 2 to 6 hrs by immunohistochemistry analysis; format: functional, organism-based; details: time 2-6 hrs
HL-60 [17] = test: Antitumor activity against human HL-60 cells xenografted in nu/nu mouse assessed as efficacy parameter L0 at 60 mg/kg, po administered for 10 days relative to control; format: functional; details: time 10 day

## CN1CCN(c2ccc(OC(F)(F)F)c(Nc3ncc4c(n3)-c3c(c(C(N)=O)nn3CCO)CC4)c2)CC1 [ONVANSERTIB]
[1]
  pIC50: < 5.00
[2]
  pIC50: < 5.00
[3]
  pIC50: < 5.00
[4]
  pIC50: < 5.00
[5]
  pIC50: < 5.00
[6]
  pIC50: < 5.00
[7]
  Activity: 122%
[8]
  Activity: 87%
[9]
  Activity: 132%
[10]
  Activity: 88%
[11]
  Activity: 118%
[12]
  Activity: 198%
[13]
  Activity: 113%
[14]
  Activity: 87%
HDQ-P1
  pIC50: 7.29
MDA-MB-468
  pIC50: 7.08
MDA-MB-453
  pIC50: 7.05
HCC70
  pIC50: 6.55
SW-403
  pIC50: 7.34
SK-LU-1
  pIC50: 6.35
[15]
  pIC50: 7.82
SK-MES-1
  pIC50: 6.44
NCI-H889
  pIC50: 6.87
UACC-62
  pIC50: 6.99
RO82-W-1
  pIC50: 6.08
HL-60 [16]
  pIC50: 7.14
KU812 cell line
  pIC50: 7.70
SU-DHL-8
  pIC50: 7.51
A2780
  Activity: Active
HL-60 [17]
  Activity: 0.06 g
